Compound activity as filed in PubChem BioAssay.
A selection: hits, their analogues and other compounds. The true share with any hit is near 0.79%.
hIAP activ: increases human intestinal alkaline phosphatase activity; P09923; purified human IAP, CDP-Star luminescence, 30 min; hits give high values; 1 = vehicle-only enzyme, 0 = enzyme-free background; activation factor at 10 µM; 330,000 compounds, 0.16% hits; AID 2524;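 active = activation factor of the enzyme at least 2-fold when tested at 20 µM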
Target sequence (P09923 whole entry, looked up): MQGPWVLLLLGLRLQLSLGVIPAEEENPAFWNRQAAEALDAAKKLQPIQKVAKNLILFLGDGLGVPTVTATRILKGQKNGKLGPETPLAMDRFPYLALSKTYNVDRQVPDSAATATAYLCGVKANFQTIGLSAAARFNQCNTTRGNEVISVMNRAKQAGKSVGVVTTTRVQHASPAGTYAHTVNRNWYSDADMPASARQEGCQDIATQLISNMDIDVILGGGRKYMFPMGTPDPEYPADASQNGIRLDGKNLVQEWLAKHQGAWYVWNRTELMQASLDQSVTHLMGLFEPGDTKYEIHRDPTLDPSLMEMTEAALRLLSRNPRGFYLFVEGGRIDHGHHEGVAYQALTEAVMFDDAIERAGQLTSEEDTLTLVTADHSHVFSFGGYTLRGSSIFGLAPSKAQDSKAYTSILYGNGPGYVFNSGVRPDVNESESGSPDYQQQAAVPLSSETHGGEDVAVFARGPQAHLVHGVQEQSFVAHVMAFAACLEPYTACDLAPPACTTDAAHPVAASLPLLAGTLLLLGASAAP
hIAP inh: human IAP inhibition | purified IAP, CDP-Star luminescence, 30 min | inhibition, % at 10 µM | 330,000 compounds, 0.12% hits;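 active = inhibition reaching a set limit with compound at 10 µM in the primary screen, cut at about 35% in these data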;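 also: plate controls were DMSO wells with enzyme for no effect and no-enzyme buffer wells for full effect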
bIAP activator: increases bovine intestinal alkaline phosphatase activity; purified bovine IAP, CDP-star luminescence, 30 min; hits give high values; fold of DMSO-control signal, blank-subtracted; activation factor at 20 µM; 200,000 compounds, 0.17% hits;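 active = activation factor of 2 or more at 20 µM, a signal rise over negative controls twice the positive control's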
bIAP inhibitor: blocks bovine intestinal alkaline phosphatase activity. AID 1019. inhibition, % at 20 µM. 190,000 tested, under 10 active. purified bovine IAP, CDP-star luminescence, 30 min;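 active = over 50% inhibition of intestinal alkaline phosphatase at 20 µM in the single-dose screen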
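System: Purified bovine intestinal alkaline phosphatase (IAP) enzyme | Input: IAP diluted 1/65,000,000 in the well | Also added: CDP-star chemiluminescent phosphatase substrate, 30 µM final | Dosing: 20 µM single dose | Times: Enzyme reaction for 30 min at room temperature | Detection: Luminescence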
mIAP inh: blocks mouse intestinal alkaline phosphatase; inhibition, % at 10 µM; purified mouse IAP, CDP-Star luminescence, 30 min; 330,000 compounds, 0.2% hits;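 active = inhibition of at least 40% at 10 µM in the primary screen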;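 also: plate controls were DMSO with enzyme for no effect and no enzyme wells for full effect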
mIAP act: increases mouse intestinal alkaline phosphatase activity; muIAP, CDP-Star luminescence, 30 min; hits give high values; 1 = vehicle-only enzyme signal, 0 = enzyme-free wells; 330,000 compounds, 0.24% hits; activation factor at 10 µM; AID 2805;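 active = activation factor of at least 2 at 20 µM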
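System: Mouse IAP enzyme | Also added: CDP-Star substrate | Dosing: Compounds dispensed in DMSO | Schedule: 30 min enzyme-substrate-compound incubation at room temperature | Technique: Chemiluminescence readout | Control set: DMSO-only wells and no-enzyme negative control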
hIAP act confirm: human IAP activation confirmation. shares compounds with hIAP activ. purified IAP, CDP-Star luminescence, 30 min; hits give low values. activation (%Activity, negative = activation), % at 8.3 µM. 880 compounds, 10% hits. AID 434926;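 active = at least twofold enzyme activation in any of six single-dose repeats, which the averaged readout prints as negative percent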
* marks the source's active call; other numbers are inactive results; i = inactive; nt = no result given.

SMILES | hIAP activ | hIAP inh | bIAP activator | bIAP inhibitor | mIAP inh | mIAP act | hIAP act confirm
COc1ccc(CC(=O)NNC2=Nc3cccc4cccc2c34)cc1 | 2.2* | -119 | nt | nt | -6 | 1.1 | 12
COc1ccc(/C=N\NC(=O)c2sccc2C)cc1Cn1nc(C)cc1C | 1.2 | -16 | nt | nt | 2 | 0.97 | nt
COc1ccc(S(=O)(=O)Nc2cccc(/C=C/C(=O)O)c2)cc1 | 0.96 | 4 | 4.6* | -357 | -1 | 1 | nt
O=C(Cc1ccc(Cl)c(Cl)c1)NNC(=S)NCC1CCCO1 (configuration not stated) | 2.1* | -107 | nt | nt | 4 | 0.95 | -98*
COc1ccc(NC(=O)NNC(=O)c2cc3ccccc3cc2O)cc1 | 2.3* | -134 | nt | nt | 6 | 0.94 | 4
O=c1c2ccccc2oc2cc(-c3ccc(CN4CCOCC4)cc3)ccc12 | 0.99 | 0 | nt | nt | 12 | 0.88 | nt
COc1ccccc1C(=O)NCC(=O)NCc1cc(=O)n(C)c(=O)n1C | 0.61 | 39* | nt | nt | 6 | 0.94 | -5
Cc1[nH]c(=O)[nH]c(=O)c1/C=C/C(=O)OCC(C)C | 1 | 0 | 0.4 | nt | -8 | 1.1 | nt
COc1cc(NC(=O)c2n[nH]c(=O)c3ccccc23)cc(OC)c1 | 0.89 | 12 | nt | nt | 0 | 1 | nt
CC(=O)NC(=S)NNC(=O)CCc1ccccc1 | 1.7 | -67 | 2.2* | -118 | 4 | 0.96 | nt
S=C(NCc1ccc(Cl)cc1)Nc1ccccc1Cl | 0.89 | 11 | 0.9 | 6 | -52 | 1.5 | nt
Cc1cc(C)c(S(=O)(=O)Nc2ccc(O)cc2)cc1C | 1.1 | -7 | 0.9 | 13 | 1 | 0.99 | nt
O=C(N/N=C/c1ccco1)c1cc(-c2ccc3ccccc3c2)n[nH]1 | 2.1* | -108 | 1.4 | -42 | 4 | 0.96 | -15
O=S(=O)(c1ccc(F)cc1)N1CCN(S(=O)(=O)c2ccc3c(c2)OCCO3)CC1 | 0.85 | 15 | nt | nt | -6 | 1.1 | nt
CC(C)n1cc(CN2CCC(n3nccc3NC(=O)C3CCCC3)CC2)cn1 | 0.94 | 6 | nt | nt | -2 | 1 | nt
CC1CCCN(S(=O)(=O)c2ccc3c(c2)CCN3C(=O)C2CCC2)C1 (configuration not stated) | 50* | i | 1 | 0 | 3 | 0.97 | 0
CCc1occc(=O)c1Oc1cc(NN2CCCCC2)c([N+](=O)[O-])cc1[N+](=O)[O-] | 0.57 | 42* | nt | nt | 2 | 0.98 | -42
Cc1nc2c3ccccc3nc(NNC(=O)CCC(=O)NCCN3CCN(c4ccccc4)CC3)n2n1 | 2.3* | -130 | nt | nt | 10 | 0.9 | -97*
CCc1ccc(OCC(=O)Nc2ncn[nH]2)cc1 | 2.1* | -106 | 1.8 | -75 | -2 | 1 | 1
C=CCN1C(=O)/C(=C/C=C2/N(CC)c3ccc(S(=O)(=O)N(C)C)cc3N2CC)SC1=S | 0.64 | 36* | 0.9 | 14 | 27 | 0.73 | 0
C=CC(C)(C)O[C@@H]1O[C@H](CO)[C@@H](O)[C@H](O)[C@H]1O | 0.95 | 5 | nt | nt | 6 | 0.94 | nt
O=C(NCCc1ccc(Cl)cc1)Nc1ccc(F)cc1 | 1.1 | -11 | 1.1 | -14 | -40 | 1.4 | nt
CC(NC(=O)c1cccnc1Sc1ccccc1)c1ccc(S(N)(=O)=O)cc1 (configuration not stated) | 1.2 | -15 | nt | nt | -1 | 1 | nt
CCOc1ccc(NC(=O)CN2C(=O)COc3ccc(S(=O)(=O)N4CCCCC4)cc32)cc1 | 0.94 | 6 | nt | nt | -6 | 1.1 | nt
CC(C)(C)N/N=C/c1c(O)n(-c2ccc(Cl)cn2)c(=O)c2ccccc12 | 2* | -103 | 1.1 | -6 | 0 | 1 | -93*
SMILES | hIAP activ | hIAP inh | bIAP activator | bIAP inhibitor | mIAP inh | mIAP act | hIAP act confirm
O=C(NCCN1CCCCC1)Nc1ccc(F)c(Cl)c1 | 0.9 | 10 | 0.9 | 10 | -14 | 1.1 | nt
Oc1c(N=Nc2ccccc2)sc2ccccc12 | 0.62 | 38* | nt | nt | 32 | 0.68 | 14
COc1ccc(OC)c(S(=O)(=O)n2nnc3ccccc32)c1 | 0.63 | 37* | 0.9 | 6 | 4 | 0.96 | -54
Cc1cc(NC(=O)CN2C(=O)NC(C)(c3ccc(Cl)cc3Cl)C2=O)no1 (configuration not stated) | 1.2 | -21 | nt | nt | -9 | 1.1 | nt
Cc1cccc(C(=O)c2cn[nH]c2-c2ccc(C)cc2O)c1 | 1.1 | -7 | nt | nt | -8 | 1.1 | nt
S=c1[nH]nc(-c2ccccc2)n1/N=C/C=C/c1ccco1 | 1.1 | -7 | 0.9 | 6 | 53* | 0.47 | nt
O=C(CNC(=O)N1CC(=O)Nc2ccccc21)NCc1cccc(Cl)c1 | 0.87 | 13 | nt | nt | 4 | 0.96 | nt
COc1cc(OC)c(OC)cc1/C=N/n1c(-c2n[nH]c3c2CCC3)n[nH]c1=S | 2.1* | -107 | nt | nt | -8 | 1.1 | -42
Cc1cccc(-n2cnc(C(=O)NNC(=S)Nc3ccc(Cl)cc3)c2)n1 | 2* | -102 | 1.2 | -18 | 15 | 0.85 | 1
COc1ccccc1[C@H]1C(c2cccc(C)c2)=NN(c2ccccc2)[C@@H]1CO | nt | nt | nt | nt | -75 | 1.6 | nt
Cc1ccc(C2(C)NC(=O)N(CC(=O)N3CCN(C(=O)c4cccs4)CC3)C2=O)cc1 (configuration not stated) | 1.1 | -14 | nt | nt | -1 | 1 | nt
O=C(COC(=O)c1cn(-c2ccccc2)nc1-c1ccccc1)Nc1ncc(Cl)cc1Cl | 0.93 | 7 | nt | nt | 5 | 0.95 | nt
CCCCC(=O)NC(=S)Nc1ccccc1C(=O)Nc1ccccc1 | 1 | -1 | 1 | 4 | 5 | 0.95 | nt
O=C(NNC(=O)c1ccccc1O)c1ccc(Cl)c(S(=O)(=O)N2CCCCC2)c1 | 1.7 | -71 | nt | nt | 27 | 0.73 | nt
CNC(=O)N(O)C1N(/N=C/c2ccccc2O)C(=S)SC1(C)C (configuration not stated) | 1.1 | -6 | nt | nt | 4 | 0.96 | nt
CCOCCCNC(=O)CCC(=O)NNc1nc2ccccc2c2nc(-c3ccccc3)nn12 | 2.1* | -109 | 0.9 | 8 | 17 | 0.83 | 48
CCc1noc(C)c1C(=O)Nc1nnc(C(CC)CC)s1 | 0.98 | 2 | nt | nt | 7 | 0.93 | nt
COc1cc(/C=C2\SC(=S)N(N(C)c3ccccc3)C2=O)ccc1O | 0.59 | 41* | nt | nt | 30 | 0.69 | 60
COc1cc(NC(=O)COC(=O)Cc2ccsc2)cc(OC)c1 | 1.1 | -6 | nt | nt | 8 | 0.92 | nt
